RAD54 branch: inhibitors of human RAD54 branch migration; RAD54 Holliday junction branch migration, FAM/BHQ fluorescence; inhibition, % at 10.4 µM; hit rate 0.14% among 360,000; AID 602329;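 active = mean normalized replicate activity at least 40 and at least half of replicates scoring 40 or more; inconclusive = only one of the two criteria met; inactive = mean below 40 and under half of replicates reaching 40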;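 note: 0% = median of neutral control wells and 100% = median of positive control wells; inhibitors cause a drop in the FAM fluorescence signal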
S100A4 MyoIIA: inhibitors of human S100A4 binding to myosin IIA peptide. P26447. hit rate 0.14% among 360,000. S100A4/TAMRA-MyoIIA peptide fluorescence polarization. inhibition, % at 10.7 µM;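 active = mean inhibition of at least 70% across replicates, with every replicate also reaching that level; inconclusive = mean inhibition reaches 70% but some replicates fall short; inactive = mean inhibition below 70%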
Target sequence (P26447 whole entry, looked up): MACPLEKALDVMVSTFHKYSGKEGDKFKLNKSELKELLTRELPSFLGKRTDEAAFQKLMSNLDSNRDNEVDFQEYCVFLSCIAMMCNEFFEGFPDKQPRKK
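Assay system: human S100A4 monomer with TAMRA-labelled myosin IIA peptide / Buffer or medium: Calcium-containing HEPES buffer, pH 7.2 / Reagent: TAMRA-labelled myosin IIA heavy-chain peptide probe, 5 nM / Compound: one dose per compound / Timing: polarization read 5 min after assay mix addition, stable 5–60 min / Benchmarks: neutral control DMSO, positive control TFP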
MLL AF4-AF9 inh: MLL-AF4/AF9 protein interaction inhibition; AlphaScreen, biotin-AF4 peptide binding to FLAG-AF9; AID 651704; inhibition, % at 10 µM; hit rate 0.47% among 350,000; P42568;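 active = every replicate reaching a set inhibition limit, whatever the replicate mean, cut at about 25% in these data; inconclusive = mean inhibition reaches that limit but some replicates miss it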;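 note: 0% = plate neutral control median and 100% = total signal loss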
RAD52 anneal inh: inhibitors of human RAD52 DNA annealing | P43351 | recombinant RAD52 DNA annealing, FRET fluorescence | inhibition, % at 18.7 µM | hit rate 0.46% among 360,000;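 active = every replicate showing at least 50% inhibition; inconclusive = mean inhibition at least 50% but not in every replicate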
dFosB activator: mouse delta FosB homodimer activation; activation, % at 25 µM; purified delta FosB, TAMRA-CDK5 oligo fluorescence polarization; percent of positive-control signal above neutral wells; hit rate 0.99% among 340,000; P13346;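 active = mean activation above about 17%, with every replicate also reaching it, limit read from the data, passing the limit was not always enough; inconclusive = only one of the two conditions met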
Target sequence (P13346 whole entry, looked up): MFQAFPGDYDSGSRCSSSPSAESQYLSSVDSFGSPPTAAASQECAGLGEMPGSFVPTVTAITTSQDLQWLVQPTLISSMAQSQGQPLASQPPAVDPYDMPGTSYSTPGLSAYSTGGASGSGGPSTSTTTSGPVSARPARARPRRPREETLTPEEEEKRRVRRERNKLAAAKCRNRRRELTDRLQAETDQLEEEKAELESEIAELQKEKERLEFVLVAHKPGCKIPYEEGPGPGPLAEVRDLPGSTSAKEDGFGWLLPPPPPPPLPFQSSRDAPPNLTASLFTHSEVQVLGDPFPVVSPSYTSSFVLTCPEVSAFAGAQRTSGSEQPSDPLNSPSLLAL
DNA binder FP: DNA binding artifact in RAD52 counter-screen; Salmon sperm DNA/acridine orange FP displacement; hit rate 8% among 1,000; AC50, µM; shares compounds with RAD52 anneal inh;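 active = fitted half-maximal concentration for signal loss at or below twice the highest dose tested, in every separate run, actives reach about 64 µM in these data; inconclusive = runs disagree, or flat partial signal loss, or poor fit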
An asterisk follows results filed as active; i = inactive; ? = inconclusive; . = no result given. An excerpt weighted towards active compounds, which were near 1.5% of everything screened.

SMILES	RAD54 branch	S100A4 MyoIIA	MLL AF4-AF9 inh	RAD52 anneal inh	dFosB activator	DNA binder FP
O=C1C=C(N2CCOCC2)c2ccccc2C1=O	10	-8	3	-5	-3	.
Cc1c2cnn(-c3ccccc3)c(=O)c2c(C)n1CCCC(=O)NCCN1CCN(C)CC1	.	3	?	58*	-5	i
COc1cc(Nc2c3c(nc4ccccc24)CCC3)cc(OC)c1OC	11	-1	8	8	-8	.
O=C(CCc1nc2ccccc2c(=O)[nH]1)Nc1ccc(Cl)c(Cl)c1	-2	-2	3	-33	8	.
CCN1CCN(Cc2ccc(NC(=O)c3cc(NC(=O)c4cncc(-c5cccs5)c4)cc(OC)c3)cc2C(F)(F)F)CC1	7	-1	1	76*	.	i
CC1CCN(CCCOc2ccc(Cl)cc2Br)CC1	-3	1	-1	13	1	.
CC(C)NC(=O)Nc1ccc2c(c1)C(=O)N([C@H](C)CO)C[C@H](C)[C@@H](CN(C)Cc1ccncc1)OCCCC[C@@H](C)O2	3	1	1	0	.	.
CCOc1ccc(N2C(=O)CSC23CCCCC3)cc1	-16	.	.	.	1	.
COc1ccc2cc(CNCCOCCOCCNCc3ccc4cc(OC)ccc4c3)ccc2c1	.	1	7	64*	2	i
CCC(=O)N(C)C[C@H]1Oc2cc(C#CC(C)C)ccc2S(=O)(=O)N([C@H](C)CO)C[C@@H]1C	4	2	1	4	.	.
CC(C)c1ccc(NC(=O)C(c2ccccc2)N2CC(=O)Nc3ccccc32)cc1 (stereo unspecified)	7	-3	1	62*	1	i
COc1ccc(NC(=O)N(C)C[C@@H]2Oc3c(NS(=O)(=O)c4ccc(Cl)cc4)cccc3C(=O)N([C@H](C)CO)C[C@@H]2C)cc1	-2	4	4	-26	.	.
Cc1ccc(C)c(NC(=S)NC(NC(=O)N(C)C)C(Cl)(Cl)Cl)c1 (stereo unspecified)	9	.	.	.	-7	.
COc1cc2sc3ccc(-c4ccc(CN5CCOCC5)cc4)cc3c(=O)c2cc1OC	7	-1	5	93*	-3	i
Cc1nnc(N2CCCC(C(=O)NCc3cccc(F)c3)C2)c2nn(-c3ccccc3)c(C)c12 (stereo unspecified)	3	-11	3	i	-20	.
COc1ccc(C(=O)NC2CC(C)(C)NC(C)(C)C2)cc1S(=O)(=O)N1CCOCC1	0	-3	0	98*	.	i
CO[C@@H]1CN(C)C(=O)c2cc(NC(=O)c3ccc(-c4ccccc4)cc3)ccc2OC[C@@H](C)NC[C@@H]1C	13	-13	6	35	.	.
COc1ccc(/C=N/Nc2nc(-c3cccc(S(=O)(=O)N4CCCC4)c3)cs2)c(OC)c1	.	15	10	96*	-15	i
O=C(C1CCCC1)N1CC2(C1)[C@@H](c1ccccc1)[C@@H](CO)N2CC1CC1	.	-5	-6	-2	.	.
COc1ccc(Nc2ccnc3ccccc23)cc1	.	.	.	.	5	.
CCN(CC)CCNC(=O)c1nn(-c2ccc(Cl)cc2)c2c1CCc1cc(OC)ccc1-2	.	-8	23	66*	14	i
C[C@@H]1CCCCO[C@H](CN(C)C(=O)Nc2ccccc2)[C@H](C)CN([C@@H](C)CO)C(=O)c2cc(NS(C)(=O)=O)ccc2O1	1	-2	-4	11	.	.
COc1cc2nc(SCc3ccc(C(F)(F)F)cc3)n(Cc3cccs3)c(=N)c2cc1OC	3	.	.	.	11	.
C[C@@H]1CN([C@@H](C)CO)C(=O)c2cc(NC(=O)CCCCCC(=O)Nc3ccccc3N)ccc2O[C@@H]1CN(C)C(=O)Nc1ccc2c(c1)OCO2	.	4	1	18	.	.
CCCN1CCN(CCCNC(=O)C2CCN(c3nnc(-n4c(C)ccc4C)s3)CC2)CC1	-14	0	6	58*	-6	i
SMILES	RAD54 branch	S100A4 MyoIIA	MLL AF4-AF9 inh	RAD52 anneal inh	dFosB activator	DNA binder FP
CCN1CCN(C(=O)C2CCN(c3nnc(-n4c(C)ccc4C)s3)CC2)CC1	3	-7	6	58*	-1	i
CC(C)(C)c1ccc(OCCCC(=O)NC2=NCCS2)cc1	-5	.	.	.	-13	.
CN(C)c1ccc(/C=N/n2c(C3CCCCC3)n[nH]c2=S)cc1	-14	-1	-3	97*	-16	i
C[C@@H]1CN([C@H](C)CO)C(=O)Cc2cc(NC(=O)Nc3ccccc3)ccc2O[C@H]1CN(C)C(=O)Nc1ccc(F)cc1	9	-2	0	-9	.	.
C[C@H](CO)N1C[C@H](C)[C@H](CN(C)C)Oc2ccc(NC(=O)Nc3cccc4ccccc34)cc2CC1=O	6	-11	1	1	.	.
COc1ccc(S(=O)(=O)Nc2ccc3c(c2)C(=O)N([C@@H](C)CO)C[C@@H](C)[C@@H](CN(C)S(=O)(=O)c2ccc(F)cc2)O3)cc1	3	-15	1	-16	.	.
CC(C)(C)[S@@](=O)N1Cc2cc(C(=O)N3CCCCC3)nc(-c3cccc(-c4ccccc4F)c3)c2[C@H]1CCO	9	-32	0	-8	.	.
CN(C)CCNC(=O)c1csc(Nc2cccc3ccccc23)n1	12	9	15	51*	4	i
CCOC(=O)c1c(CNc2ccncc2)n(C)c2cc(Br)c(O)cc12	.	2	2	64*	12	i
CCCCCCCCCCCCOC(=O)C[N+](C)(C)C	.	2	4	50*	.	i
CN1CCN(c2cc3c(c4c2[nH]c2ccccc24)C(=O)CC(C)(C)C3)CC1	22	2	12	67*	7	i
COc1cc(NS(C)(=O)=O)ccc1Nc1c2ccccc2nc2ccccc12	56*	5	-1	55*	10	i
C[C@H]1CCCCO[C@@H](CN(C)S(=O)(=O)c2ccccc2)[C@@H](C)CN([C@@H](C)CO)C(=O)c2cc(NC(=O)Nc3ccc(C(F)(F)F)cc3)ccc2O1	3	-4	-3	-39	.	.
CCCCCCCCCCCCCCCC(O)C[N+](C)(C)CCO (stereo unspecified)	.	-11	3	80*	-179	35µM*
O=c1ccn([C@@H]2O[C@H](CNCc3cccc4c3sc3ccccc34)[C@@H](O)[C@H]2O)c(=O)[nH]1	8	-5	2	62*	.	i
CC(CC(=O)c1ccc(F)cc1)N1CCN(c2ccccc2)CC1 (stereo unspecified)	.	-1	24	80*	-9	i
CC[n+]1ccc(/C=C/c2ccc(N(C)C)cc2)c2ccccc21	.	43	73*	60*	47*	13µM*
CCc1nn(CC(=O)NCCCN(CC)Cc2ccccc2)c(=O)c2cc3sccc3n12	-1	.	.	.	-3	.
Cc1ccccc1OCc1nnc(SCC(=O)Nc2ccc3c(c2)OCO3)n1C	5	-3	.	3	-5	.

Assay outcomes (PubChem BioAssay)
